The source made the active and inactive calls. The calls are words filed in the database; no cut-off is given here.
Tests used:
BJ = assay: Cytotoxicity against human BJ cells assessed as reduction in cell viability incubated for 72 hrs by resazurin assay; assay type: cell-based
Outline: (§1)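 Cells (CEM, HeLa, MCF7, BJ fibroblasts) exposed to compounds for 72 h, viability read by resazurin staining. Values are means ± SD from at least three independent experiments run in triplicate.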

MCF7 = assay: Cytotoxicity against human MCF7 cells assessed as reduction in cell viability incubated for 72 hrs by resazurin assay; assay type: functional, cell-based; details: MCF7, 72 h; outline: as §1
Sus scrofa = organism: Sus scrofa; assay: Inhibition of porcine kidney Na+/K+ ATPase at 50 uM assessed as enzyme residual activity using ATP as substrate incubated for 2 mins followed by substrate addition and measured after 6 mins (reference value: 100 +/-3.16%); assay type: tissue-based; details: time 8.0 min
CCRF-CEM = assay: Cytotoxicity against human CEM cells assessed as reduction in cell viability incubated for 72 hrs by resazurin assay; assay type: functional, cell-based; outline: as §1
HeLa [1] = assay: Cytotoxicity against human HeLa cells assessed as reduction in cell viability incubated for 72 hrs by resazurin assay; assay type: functional, cell-based; outline: as §1
HeLa [2] = assay: Induction of apoptosis in human HeLa cells assessed as fold increase in caspase 3/7 activity at 1 to 10 uM incubated for 24 hrs by fluorescence based assay relative to control; assay type: functional; details: dose 1-10 µM
HeLa [3] = assay: Induction of apoptosis in human HeLa cells assessed as reduction in Rb level at 1 to 10 uM incubated for 24 hrs by Western blotting analysis; assay type: functional, cell-based; details: dose 1-10 µM
Outline: (§2)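 HeLa cells treated 24 h at 1 and 10 µM. Lysates resolved by SDS-PAGE and immunoblotted for PARP-1, caspase-7 zymogen and fragment, Mcl-1, Bcl-2, p53, phospho-Rb, total Rb, phospho-Src (Tyr416) and total Src. β-actin used as loading control. Compared with untreated controls; three repeats.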

HeLa [4] = assay: Induction of apoptosis in human HeLa cells assessed as reduction in Rb phosphorylation at 1 to 10 uM incubated for 24 hrs by Western blotting analysis; assay type: functional, cell-based; details: dose 1-10 µM; outline: as §2
HeLa [5] = assay: Induction of cell cycle arrest in human HeLa cells assessed as decrease in accumulation of cells at G0/G1 phase at 1 to 10 uM incubated for 24 hrs by PI staining based flow cytometry analysis relative to control; assay type: functional; set-up: scale not given: the % may be the effect or the level left; details: dose 1-10 µM
Outline: (§3)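 HeLa cells treated 24 h at 1 or 10 µM, then harvested, fixed and stained with propidium iodide. DNA content measured by flow cytometry and cells assigned to subG1 (apoptotic), G0/G1, S and G2/M. Compared with untreated and DMSO-only controls. Means of three independent experiments in triplicate; one-way ANOVA, p < 0.05.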

HeLa [6] = assay: Downregulation of p53 protein expression in human HeLa cells at 1 to 10 uM incubated for 24 hrs by Western blotting analysis; assay type: functional, cell-based; details: dose 1-10 µM; outline: as §2
HeLa [7] = assay: Induction of apoptosis in human HeLa cells assessed as increase in PARP-1 cleavage at 10 uM incubated for 24 hrs by Western blotting analysis; assay type: functional, cell-based; outline: as §2
HeLa [8] = assay: Induction of apoptosis in human HeLa cells assessed as increase in caspase 7 fragmentation at 1 to 10 uM incubated for 24 hrs by Western blotting analysis; assay type: functional, cell-based; details: dose 1-10 µM; outline: as §2
HeLa [9] = assay: Induction of cell cycle arrest in human HeLa cells assessed as increase in accumulation at G2/M phase at 1 uM incubated for 24 hrs by PI staining based flow cytometry analysis relative to control; assay type: functional; outline: as §3
HeLa [10] = assay: Induction of cell cycle arrest in human HeLa cells assessed as increase in accumulation at subG1 phase at 1 to 10 uM incubated for 24 hrs by PI staining based flow cytometry analysis relative to control; assay type: functional; details: dose 1-10 µM; outline: as §3
HeLa [11] = assay: Induction of cell cycle arrest in human HeLa cells assessed as increase in accumulation at G2/M phase at 10 uM incubated for 24 hrs by PI staining based flow cytometry analysis relative to control; assay type: functional; outline: as §3
HeLa [12] = assay: Effect on Src kinase protein expression in human HeLa cells at 1 uM incubated for 24 hrs by western blot analysis; assay type: functional, cell-based; outline: as §2
HeLa [13] = assay: Downregulation of Src kinase activity in human HeLa cells assessed as decrease in Src kinase phosphorylation at Tyr416 residue at 1 uM incubated for 24 hrs by Western blotting analysis
HeLa [14] = assay: Induction of apoptosis in human HeLa cells assessed as downregulation of Bcl2 protein expression at 1 uM incubated for 24 hrs by Western blotting analysis; assay type: functional, cell-based; outline: as §2
HeLa [15] = assay: Induction of cell cycle arrest in human HeLa cells assessed as increase in accumulation at S phase at 1 to 10 uM incubated for 24 hrs by PI staining based flow cytometry analysis; assay type: functional; details: dose 1-10 µM; outline: as §3
HeLa [16] = assay: Induction of apoptosis in human HeLa cells assessed as downregulation of Mcl1 protein expression at 1 to 10 uM incubated for 24 hrs by Western blotting analysis; assay type: functional, cell-based; details: dose 1-10 µM; outline: as §2
HeLa [17] = assay: Induction of apoptosis in human HeLa cells assessed as downregulation of Bcl2 protein expression at 1 to 10 uM incubated for 24 hrs by Western blotting analysis; assay type: functional, cell-based; details: dose 1-10 µM; outline: as §2
HeLa [18] = assay: Induction of apoptosis in human HeLa cells assessed as reduction in Rb phosphorylation at 1 uM incubated for 24 hrs by Western blotting analysis; assay type: functional, cell-based; outline: as §2

SMILES	IC50 (BJ) [µM]	IC50 (MCF7) [µM]	Activity (Sus scrofa) [%]	IC50 (CCRF-CEM) [µM]	IC50 (HeLa [1]) [µM]	also measured
CC(=O)O[C@H]1C[C@]2(O)[C@@H]3CC[C@@H]4C[C@@H](O[Si](C)(C)C(C)(C)C)CC[C@]4(C)[C@H]3CC[C@]2(C)[C@H]1c1ccoc1	> 50	> 50	69.1	> 50	> 50	
CC(=O)O[C@H]1C[C@]2(O)[C@@H]3CC[C@@H]4C[C@@H](O)CC[C@]4(C)[C@H]3CC[C@]2(C)[C@H]1C1=CC(=O)OC1			64.8			fold change (FC) (HeLa [2]): 2; Activity (HeLa [3]): Active; Activity (HeLa [4]): Active; Activity (HeLa [5]): 4.4%; inhibition (HeLa [6]): Active; Activity (HeLa [7]): Active; Activity (HeLa [8]): Active
CC(C)(C)[Si](C)(C)O[C@H]1CC[C@@]2(C)[C@H](CC[C@@H]3[C@@H]2CC[C@]2(C)[C@@H](c4ccoc4)[C@@H](O)C[C@]32O)C1	5.8	19.4	15.1	9.9	26.7	
CC(=O)O[C@H]1C[C@]2(O)[C@@H]3CC[C@@H]4C[C@@H](O)CC[C@]4(C)[C@H]3CC[C@]2(C)[C@H]1c1ccoc1	4	16.1	42.4	9.4	14.2	
CC(C)(C)[Si](C)(C)O[C@H]1CC[C@@]2(C)[C@H](CC[C@@H]3[C@@H]2CC[C@]2(C)[C@@H](c4ccoc4)[C@@H](O)[C@H]4O[C@]342)C1	16.3	14	74.4	34.7	32.3	
CC(=O)O[C@H]1C[C@]2(O)[C@@H]3CC[C@@H]4C[C@@H](O[Si](C)(C)C(C)(C)C)CC[C@]4(C)[C@H]3CC[C@]2(C)[C@H]1C1=CC(=O)OC1	10.6	20.3	79.3	17.3	34.1	
CC(=O)O[C@H]1CC[C@@]2(C)[C@H](CC[C@@H]3[C@@H]2CC[C@]2(C)[C@@H](c4ccoc4)[C@@H](OC(C)=O)C[C@]32O)C1	6.2	20.2	79.9	14.2	43.1	
CO[C@H]1C[C@H](O[C@H]2CC[C@@]3(C)[C@H](CC[C@@H]4[C@@H]3CC[C@]3(C)[C@@H](C5=CC(=O)OC5)[C@@H](OC(C)=O)C[C@]43O)C2)O[C@@H](C)[C@@H]1O			59.2			
CC(=O)O[C@H]1CC[C@@]2(C)[C@H](CC[C@@H]3[C@@H]2CC[C@]2(C)[C@@H](C4=CC(=O)OC4)[C@@H](OC(C)=O)C[C@]32O)C1 [GITOXIGENIN DIACETATE]	0.2	1.7	101	0.4	1.1	Activity (HeLa [9]): 13.1%; fold change (FC) (HeLa [2]): 2; fold change (FC) (HeLa [10]): 2; Activity (HeLa [3]): Active; Activity (HeLa [11]): 11.9%; Activity (HeLa [12]): inactive; Activity (HeLa [4]): Active; Activity (HeLa [5]): 4.4%; inhibition (HeLa [13]): Active; Activity (HeLa [14]): Active; inhibition (HeLa [6]): Active; Activity (HeLa [7]): Active; Activity (HeLa [8]): Active; Activity (HeLa [15]): Active; Activity (HeLa [16]): Active
CC(=O)O[C@H]1C[C@@]23O[C@@H]4OC(=O)C=C4[C@@H]1[C@@]2(C)CC[C@H]1[C@H]3CC[C@@H]2C[C@@H](O)CC[C@@]21C	> 50	> 50	83.9	> 50	> 50	
C[C@]12CC[C@H](O)C[C@H]1CC[C@@H]1[C@@H]2CC[C@]2(C)[C@@H](c3ccoc3)[C@@H](O)C[C@]12O	1.9	10.6	7.9	3.6	14.5	Activity (HeLa [9]): Active; fold change (FC) (HeLa [2]): 2; fold change (FC) (HeLa [10]): 2; Activity (HeLa [3]): Active; Activity (HeLa [11]): Active; Activity (HeLa [12]): inactive; Activity (HeLa [17]): Active; Activity (HeLa [5]): 4.4%; inhibition (HeLa [13]): Active; inhibition (HeLa [6]): Active; Activity (HeLa [7]): Active; Activity (HeLa [8]): Active; Activity (HeLa [15]): Active; Activity (HeLa [18]): inactive; Activity (HeLa [16]): Active
C[C@]12CC[C@H](O)C[C@H]1CC[C@@H]1[C@@H]2CC[C@]2(C)[C@@H](c3ccoc3)[C@@H](O)[C@H]3O[C@]132	> 50	> 50	75.5	> 50	> 50	

Reference: ChEMBL document CHEMBL4765371, “Synthesis and evaluation of Na/K-ATP-ase inhibiting and cytotoxic in vitro activities of oleandrigenin and its selected 17β-(butenolidyl)- and 17β-(3-furyl)- analogues” (Eur J Med Chem, 2020)
